Compounds with a hit are over-represented: about 3.7% of the library has one in this group of screens.
Redox H2O2 prof: compounds producing H2O2 with reducing agent – biochemical, NIH compound library profiling, artefact control for MLSCN library redox annotation, primary screen; DTT-dependent redox cycling H2O2, phenol red/HRP absorbance; 100% = 100 µM peroxide control, 0% = buffer; activation, % at 10 µM; 200,000 tested, 0.03% active; AID 878;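 active = activation of at least 50% relative to the plate's high and low controls in the primary single-dose screen; inactive = activation below 50%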;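 also: compound incubated with DTT at 0.8 mM final as the reducing agent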
MT stabilizer: microtubule stabilizers in HeLa cells; HeLa tubulin immunostaining HCS, 24 h; share of cells brighter than vehicle mean+2SD; % tubulin-high responders, % at 10 µM; 200,000 tested, 0.83% active; AID 2205;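 active = plate Z-score above 3 for both tubulin-high and condensed-nucleus cell shares, with cell loss under 80%, at 10 µM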;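 also: anti alpha tubulin signal scored within the nucleus-defined area of each cell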
KCC2 mod: modulates chloride dependent transport by human KCC2. Q9H2X9. KCC2 cells, thallium flux FluoZin-2 fluorescence. B-score of Tl+ flux slope (higher = more flux/activation; lower = inhibition) at 10 µM. 190,000 tested, 2.2% active. AID 1456;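 active = thallium flux slope and its plate-corrected score both differing from the plate sample mean at a set confidence after two filtering rounds, in either direction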;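 also: slope of fluorescence scaled to starting intensity during 10 to 20 s after thallium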
ROMK mod: human ROMK K+ channel modulation, primary screen; AID 1918; Tet-inducible ROMK, thallium flux fluorescence; actives lie on both sides; B-score at 10 µM; P48048; 130,000 tested, 2% active;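 active = signal ratio slope over the read window, or its plate-corrected B-score, at least 3 SD from the plate mean, either direction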;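 also: B-score of the F/F0 ratio slope over 7 to 12 s after thallium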
Target sequence (P48048 whole entry, looked up): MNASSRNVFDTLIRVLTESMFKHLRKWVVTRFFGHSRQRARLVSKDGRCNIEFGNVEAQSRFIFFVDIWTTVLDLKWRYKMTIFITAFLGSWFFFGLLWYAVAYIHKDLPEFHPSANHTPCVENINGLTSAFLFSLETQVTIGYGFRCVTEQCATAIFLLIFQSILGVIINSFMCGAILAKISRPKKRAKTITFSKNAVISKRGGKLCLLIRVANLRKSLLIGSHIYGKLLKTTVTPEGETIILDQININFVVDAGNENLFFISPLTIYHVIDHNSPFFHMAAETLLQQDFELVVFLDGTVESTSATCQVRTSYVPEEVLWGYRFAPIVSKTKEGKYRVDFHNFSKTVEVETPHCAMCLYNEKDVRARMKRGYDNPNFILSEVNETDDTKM
bCat nuc transl: beta-catenin nuclear translocation modulation | HeLa beta-catenin nuclear translocation, immunofluorescence imaging | nuclear translocation activity, % at 5 µM | 190,000 tested, 0.3% active;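 active = nuclear translocation activity above 50% at 5 µM, with a well cell count of 50 or more; inconclusive = wells under 50 cells across six images, flagged as toxic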;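 also: per-cell ratio of nuclear to cytoplasmic median beta-catenin stain intensity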
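Test system: human HeLa cells, endogenous beta-catenin. Times: 24 h compound exposure, 37°C. Measured by: beta-catenin immunofluorescence imaging with DAPI.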
KCC2 sec1: confirmation of human KCC2 transport modulators; normalised thallium flux (F/F0 slope) at 10 µM; HEK293-KCC2, thallium flux, FluoZin2 fluorescence; hits give high values; shares compounds with KCC2 mod; 3,700 tested, 15% active;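 active = thallium flux slope above the same plate's solvent-only control mean plus 3 SD; inconclusive = the two replicate wells disagree; inactive = no significant difference from solvent-only control wells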
KCC2 bumet counter: thallium flux persisting under bumetanide in KCC2 cells, counter-screen secondary assay. shares compounds with KCC2 mod. HEK293-KCC2 + bumetanide/ouabain, thallium flux FluoZin2; hits give high values. normalized thallium flux at 10 µM. 3,700 tested, 49% active. AID 1714;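 active = thallium entry rate above the same plate's blocked-transporter control wells by more than 3 SD; inconclusive = the two repeat wells disagree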;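 also: raw slope of fluorescence over initial fluorescence between 10 and 20 s after thallium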
KCC2 sec2: confirmation of human KCC2 transport modulators | shares compounds with KCC2 mod | HEK293-KCC2, thallium flux FluoZin2 fluorescence; actives lie on both sides; F/F0 rise rate, 10–20 s post-thallium | normalized thallium flux at 10 µM | 3,700 tested, 23% active;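 active = thallium flux slope more than 3 SD above or below the plate's solvent-only control mean, mostly below; inconclusive = the two repeat wells disagreed; inactive = no significant shift from solvent-only controls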
HEK counter1: counter-screen for KCC2 modulators: effect in parental HEK293 cells | shares compounds with KCC2 mod | thallium flux FluoZin2, ouabain; baseline-ratio fluorescence slope, 10–20 s after thallium | thallium flux rate (normalised fluorescence) at 10 µM | 3,700 tested, 46% active | AID 1716;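 active = thallium flux rate significantly above the same plate's solvent-only control wells, beyond their mean plus 3 SD; inconclusive = the two replicate wells gave conflicting results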
KCC2 retest ouab: modulates human KCC2 on retest with ouabain; shares compounds with KCC2 mod; HEK293-KCC2, thallium flux FluoZin2 fluorescence; bidirectional: low = inhibitor, high = activator; raw Tl+ flux slope (below DMSO = inhibition, above = activation) at 10 µM; 3,700 tested, 48% active; AID 1717;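 active = thallium flux slope beyond 3 SD from same-plate DMSO control mean in most replicates, usually higher, sometimes lower; inconclusive = repeat tests gave conflicting results; inactive = no significant difference from controls in most replicates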;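 also: slope of initial-normalized fluorescence between seconds 10 and 20 after thallium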
HEK293 Tl flux2: parental HEK flux effect, counter-screen 2; thallium flux slope at 10 µM; 3,700 tested, 33% active; shares compounds with KCC2 mod; HEK293 parental, thallium flux FluoZin-2 fluorescence slope;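 active = thallium flux slope above the same plate's solvent-control mean plus 3 SD in both duplicate wells; inconclusive = duplicate wells that disagreed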;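 also: run without ouabain in cells lacking the KCC2 cotransporter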
Of the large screens only hits and unclear results are named; the others gave an inactive call (follow-up assays come after a bar, where shown).

COc1ccc(-c2nn(-c3ccccc3)cc2/C=C/C(=O)O)cc1[N+](=O)[O-]	none (no result: Redox H2O2 prof, MT stabilizer, ROMK mod)
COC(=O)c1c(NC(=O)CCNCc2ccco2)sc2c1CCC2	none (no result: Redox H2O2 prof, MT stabilizer, ROMK mod)
CC(C)CC(C(=O)Nc1ccccc1)N1C(=O)C2C3C=CC(C3)C2C1=O (configuration not stated)	none
c1ccc(C2[C@H]3CN(CC4CCCCC4)[C@H](c4ccccc4)C34CC2(c2cccnc2)C4)cc1 (some centres not stated)	none (no result: Redox H2O2 prof, MT stabilizer, ROMK mod)
O=[N+]([O-])c1cc2oc3c(c2c(C=NCc2ccncc2)c1O)CCCC3	none (no result: ROMK mod)
Cc1ccc2c(c1)S/C(=C/c1ccc[n+](CCO)c1)N2C	none
Cc1cc(C)n2nc(SCC(=O)c3ccccc3)nc2n1	none (no result: bCat nuc transl)
NC(CCCCCP(=O)(c1ccccc1)c1ccccc1)C(=O)O (configuration not stated)	none (no result: Redox H2O2 prof, MT stabilizer)
Cc1ccc(-c2noc(-c3ccno3)n2)cc1	none (no result: Redox H2O2 prof, MT stabilizer, ROMK mod)
Cn1cccc1/C=C1\SC(=S)N(NC(=O)c2ccccc2Cl)C1=O	none
Cc1ccc(-c2nc(=S)c3c(n2Cc2cccnc2)CC(C)(C)OC3)cc1	none (no result: Redox H2O2 prof, MT stabilizer, ROMK mod)
CS(=O)(=O)C1=NSC2=NC(=O)/C(=C\c3cccn3-c3ccccc3Cl)C(=N)N21	KCC2 mod -5.14 | KCC2 sec1 inactive | KCC2 bumet counter inactive | KCC2 sec2 0.0228 | HEK counter1 0.00529 | KCC2 retest ouab 0.0136 | HEK293 Tl flux2 inconclusive
COc1ccc(NC(=S)NC(=O)c2csnn2)cc1	KCC2 mod 138 (no result: ROMK mod) | KCC2 sec1 0.0887 | KCC2 bumet counter 0.11 | KCC2 sec2 0.125 | HEK counter1 0.125 | KCC2 retest ouab 0.124 | HEK293 Tl flux2 0.124
Cc1ccc2c(Cl)cc(Cl)c(OCC(=O)Nc3cc(S(=O)(=O)N(C)C)ccc3C)c2n1	none (no result: ROMK mod)
COC(=O)c1ccc(N2CCN(CC(=O)c3ccc(-c4ccccc4)cc3)CC2)c([N+](=O)[O-])c1	none
O=C(NNC(=S)NC(=O)c1ccccc1[N+](=O)[O-])c1ccc(Cl)cc1Cl	KCC2 mod 4.9 | KCC2 sec1 inactive | KCC2 bumet counter 0.016 | KCC2 sec2 inactive | HEK counter1 0.014 | KCC2 retest ouab inconclusive | HEK293 Tl flux2 inactive
O=C(N/N=C/c1ccc(Br)o1)c1cc([N+](=O)[O-])cc([N+](=O)[O-])c1	KCC2 mod 12 | KCC2 sec1 inconclusive | KCC2 bumet counter 0.024 | KCC2 sec2 inactive | HEK counter1 0.0098 | KCC2 retest ouab 0.026 | HEK293 Tl flux2 inconclusive
Cc1cc(N)n(-c2ccc(S(N)(=O)=O)cc2[N+](=O)[O-])n1	none
O=C(OCc1ccccn1)c1ccc(COc2ccccc2Cl)o1	KCC2 mod -5.9 (no result: ROMK mod) | KCC2 sec1 inactive | KCC2 bumet counter inactive | KCC2 sec2 0.025 | HEK counter1 inactive | KCC2 retest ouab 0.013 | HEK293 Tl flux2 inactive
O=c1[nH]nc(Sc2ncnc3sccc23)n1CCc1ccccc1	KCC2 mod -3.2 (no result: ROMK mod) | KCC2 sec1 inactive | KCC2 bumet counter inactive | KCC2 sec2 inactive | HEK counter1 inactive | KCC2 retest ouab inactive | HEK293 Tl flux2 inactive
